Assay outcomes as filed in PubChem.
PRMT1 FP inh: inhibitors of human PRMT1; Q99873; recombinant PRMT1, activity-based probe fluorescence polarization; inhibition, % at 2.79 µM; 370,000 tested, 1.3% active;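 active = inhibition above about 21% made by adding two undisclosed values, limit read from the data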
Apaf-1 inh: human Apaf-1 inhibition; AID 489030; inhibition, % at 20 µM; O14727; reconstituted apoptosome caspase-3 activity, DEVD-Rh110 fluorescence; 330,000 tested, 0.71% active; active = inhibition of at least 40% at 20 µM
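detection = Rh110 fluorescence intensity | test system = biochemical Apaf-1 apoptosome reconstitution | also added = cytochrome c and DEVD-Rh110 substrate | schedule = 30 min plus 50 min, RT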
PAD4 FP inh: inhibitors of human PAD4. AID 485272. Q9UM07. 330,000 tested, 0.41% active. recombinant PAD4, RCA probe fluorescence polarization. inhibition, % at 6.36 µM;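 active = percent inhibition above a cutoff equal to the mean of all tested compounds plus 3 SD, cut at about 15% in these data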
GSTO1 counter: blocks human GSTO1 in RBBP9 counter-screen | AID 1974 | recombinant GSTO1, activity-based probe fluorescence polarization | 300,000 tested, 1.1% active | P78417 | inhibition, % at 5.96 µM;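 active = inhibition above the campaign mean inhibition plus 3 SD, cut at about 35% in these data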
TDP2 inh: TDP2 (human) inhibition, absorbance primary screen; recombinant TDP2, T5PNP hydrolysis, p-nitrophenol absorbance 415 nm; inhibition, % at 12.8 µM; 370,000 tested, 0.34% active; AID 720702;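 active = inhibition above the mean of all tested compounds plus 3 SD, set per campaign, cut at about 25% in these data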
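Read-out basis: percent inhibition. System: recombinant human TDP2. Buffer or medium: Mg2+-containing Tris-HCl buffer, pH 7.5. Repeats: single replicate. Timing: reaction 2 h, 37 °C. Benchmarks: high control without enzyme, low control DMSO plus TDP2. Probe or stimulus: 5 mM T5PNP. Doses: 12.8 µM only. Measured by: epi absorbance of p-nitrophenol freed from T5PNP by hydrolysis.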
Apaf-1 inh conf: Apaf-1 inhibition, single-dose confirmed. shares compounds with Apaf-1 inh. reconstituted apoptosome, caspase-3 DEVD-Rh110 fluorescence. inhibition, % at 20 µM. 1,800 tested, 25% active. AID 504614;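 active = mean inhibition of at least 40% at 20 µM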
Rh110 quench: interferes with Rh110 fluorescence, flagging false Apaf-1 inhibitors; shares compounds with Apaf-1 inh; Rh110 fluorescence interference, quenched caspase reaction; activation (fluorescence interference), % at 20 µM; 1,800 tested, under 10 active;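 active = signal rise of 40% or more at 20 µM, treated as a fluorescence artifact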
Apaf1 inh interf: counter-screen for Apaf-1 inhibitors: fluorescence interference, dose response; IC50, µM; AID 588538; shares compounds with Apaf-1 inh; fluorescence interference counterscreen, Apaf-1 assay format; 460 tested, under 10 active; call rule not given here
Large screens that a line does not name were inactive (follow-up assays come after a bar, where shown). Compounds with a hit are over-represented: about 2.6% of the library has one in this group of screens.

O=C1c2ccccc2C(=O)N1CC(=O)N1c2ccccc2CCc2ccccc21	none
CCn1c(C)cc(/C=C2/NC(=O)N(Cc3ccccc3F)C2=O)c1C	none
COCCN(C(=O)CSc1nc(N)cc(=O)[nH]1)c1c(N)n(Cc2ccccc2)c(=O)[nH]c1=O	Apaf-1 inh 45 | Apaf-1 inh conf inactive | Rh110 quench inactive
Cn1c(=O)c2c(nc(CN3CCc4ccccc4C3)n2Cc2cccc(Cl)c2)n(C)c1=O	Apaf-1 inh 51 | Apaf-1 inh conf inactive | Rh110 quench inactive
Cc1cc(C)n2c(NC3CCCCC3)c(-c3cccnc3)nc2n1	none (no result: Apaf-1 inh, PAD4 FP inh, GSTO1 counter)
CC1CC(C)CN(C(=O)c2cccc(S(=O)(=O)N(C)c3ccccc3)c2)C1 (centres undefined)	none (no result: PAD4 FP inh, GSTO1 counter)
Cn1nc([N+](=O)[O-])nc1Sc1nnnn1-c1ccc(C(=O)O)cc1	none
Oc1csc(Cc2nc(-c3ccc(Br)cc3)cs2)n1	none
CCCC(=O)N(c1ccc2oc(C)c(C(C)=O)c2c1)S(=O)(=O)c1ccc(C(=O)O)cc1	none
O=C(CCn1nnc(-c2cccs2)n1)N1CCCC1	none (no result: Apaf-1 inh, PAD4 FP inh, GSTO1 counter)
CCCCCCCCCCCCCCCC[n+]1ccc(C(N)=O)cc1	Apaf-1 inh 73 | Apaf-1 inh conf 53 | Rh110 quench inactive | Apaf1 inh interf inactive
O=C(C(Cc1ccccc1)N1C(=O)c2ccccc2C1=O)N1c2ccccc2CCc2ccccc21 (centres undefined)	Apaf-1 inh 40 | Apaf-1 inh conf inactive | Rh110 quench inactive
COc1cccc(/C=C2\CC3(OC(=O)C4CCCCC4)CCCN2C3)c1 (centres undefined)	none (no result: Apaf-1 inh, PAD4 FP inh, GSTO1 counter)
COC(=O)C1(C(=O)OC)c2ccccc2CN(S(=O)(=O)c2ccc(C)cc2)C1CC(C)=O (centres undefined)	none (no result: Apaf-1 inh, PAD4 FP inh, GSTO1 counter)
N#C/C(=C\c1ccccc1)C(=O)N(c1ccccn1)C1CCCCC1	none
Cc1c(C(=O)O)cccc1-c1ccc(/C=C2/NC(=O)N(c3ccccc3)C2=O)o1	none
O=C1C(Cl)=C(N2CCCCC2)C(=O)C(Cl)=C1c1cnc(N2CCCCC2)s1	Apaf-1 inh 48 (no result: PRMT1 FP inh, PAD4 FP inh, GSTO1 counter, TDP2 inh) | Apaf-1 inh conf inactive | Rh110 quench inactive
COc1cc(-c2ccc(Nc3ccccc3C(=O)O)c(OC)c2)ccc1Nc1ccccc1C(=O)O	Apaf-1 inh 48 (no result: PAD4 FP inh, GSTO1 counter) | Apaf-1 inh conf 49 | Rh110 quench inactive | Apaf1 inh interf inactive
COc1ccc(/C=N/NC(=O)c2nn(-c3ccc(Cl)cc3)c(=O)c3c(N)scc23)cc1	PRMT1 FP inh 24, Apaf-1 inh 54 | Apaf-1 inh conf inactive | Rh110 quench inactive
CCCCCCSc1cccc(-c2nc3cc(C)ccn3c2NCc2ccccc2)c1	Apaf-1 inh 40 | Apaf-1 inh conf inactive | Rh110 quench inactive
CCCCCCCCCCCCCCCC[n+]1ccc(/C=N/O)cc1	Apaf-1 inh 80 | Apaf-1 inh conf 58 | Rh110 quench inactive | Apaf1 inh interf inactive
N#C/C(=C/c1cn(-c2ccccc2)nc1-c1cccc(OCc2ccc(F)cc2)c1)C(=O)NCCCn1ccnc1	Apaf-1 inh 44 | Apaf-1 inh conf inactive | Rh110 quench inactive
CCOC(=O)[C@]12CCCC3=C1N(CCC3)C(=O)[C@@H](CC(=O)NCCCCc1ccccc1)C2	none (no result: Apaf-1 inh, PAD4 FP inh, GSTO1 counter)
CCCCCCSc1cccc(-c2nc3ccccn3c2NCc2ccccc2)c1	none (no result: GSTO1 counter)
COc1ccc(/C=N/NC(=O)c2nn(-c3ccccc3)c(=O)c3c(N)scc23)cc1	PRMT1 FP inh 22, Apaf-1 inh 61, GSTO1 counter 53 | Apaf-1 inh conf 40 | Rh110 quench inactive | Apaf1 inh interf inactive
CCCCCCCCCCCCCCCC[n+]1cccc(C(=O)N(CC)CC)c1	Apaf-1 inh 74 | Apaf-1 inh conf 72 | Rh110 quench inactive | Apaf1 inh interf inactive
CCOC(=O)[C@]12CCCC=C1N(Cc1ccccc1)C(=O)[C@H](CC(=O)N1CCC(c3ccccc3)CC1)C2	none (no result: Apaf-1 inh, PAD4 FP inh, GSTO1 counter)
Cc1ccc(/C=C/c2onc(C)c2S(=O)(=O)N2CCC(C(=O)N3CCN(C)CC3)CC2)cc1	Apaf-1 inh 45 | Apaf-1 inh conf inactive | Rh110 quench inactive
